Measurements as given in ChEMBL document CHEMBL1240414, “Synthesis and anticonvulsant activity of new 6-methyl-1-substituted-4,6-diazaspiro[2.4]heptane-5,7-diones” (Eur J Med Chem, 2010).
The source made the active and inactive calls.

Tests used:
Mus musculus [1] = test: Anticonvulsant activity in Kunming mouse assessed as protection against maximal electroshock-induced seizures at 30 mg/kg, ip after 0.5 hrs; format: functional, organism-based; parameters: dose 30 mg/kg
Mus musculus [2] = test: Anticonvulsant activity in Kunming mouse assessed as protection against maximal electroshock-induced seizures at 100 mg/kg, ip after 0.5 hrs; format: functional, organism-based; parameters: dose 100 mg/kg
Mus musculus [3] = test: Anticonvulsant activity in Kunming mouse assessed as protection against maximal electroshock-induced seizures at 30 mg/kg, ip after 4 hrs; format: functional, organism-based; parameters: dose 30 mg/kg
Mus musculus [4] = test: Anticonvulsant activity in Kunming mouse assessed as protection against maximal electroshock-induced seizures at 300 mg/kg, ip after 4 hrs; format: functional, organism-based; parameters: dose 300 mg/kg
Mus musculus [5] = test: Anticonvulsant activity in Kunming mouse assessed as protection against subcutaneous pentylenetetrazole-induced seizures at 30 mg/kg, ip after 0.5 hrs; format: functional, organism-based; parameters: dose 30 mg/kg
Method in brief: (§1)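 Male Kunming mice (20 ± 2.0 g) received the compound ip as a suspension in 0.5% methylcellulose at 30, 100 or 300 mg/kg, one to four mice per dose. Pentylenetetrazole in 0.9% saline was given sc at 0.5 h and 4.0 h after dosing. Protection meant no threshold seizure (one clonic spasm episode of at least 5 s). Scored as protected/tested.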

Mus musculus [6] = test: Anticonvulsant activity in Kunming mouse assessed as protection against subcutaneous pentylenetetrazole-induced seizures at 30 mg/kg, ip after 4 hrs; format: functional, organism-based; parameters: dose 30 mg/kg; method in brief: as §1
Mus musculus [7] = test: Anticonvulsant activity in Kunming mouse assessed as protection against subcutaneous pentylenetetrazole-induced seizures at 100 mg/kg, ip after 4 hrs; format: functional, organism-based; parameters: dose 100 mg/kg; method in brief: as §1
Mus musculus [8] = test: Neurotoxicity in Kunming mouse assessed as minimum motor impairment at 30 mg/kg, ip after 0.5 hrs by rotarod test; format: toxicity, organism-based; parameters: dose 30 mg/kg, route intraperitoneal; conditions: in vivo
Method in brief: (§2)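 Rotorod neurotoxicity in male Kunming mice (20 ± 2.0 g) given ip doses of 30, 100 or 300 mg/kg as a suspension in 0.5% methylcellulose, one to four mice per dose. Motor impairment was examined at 0.5 h and 4.0 h after injection. Reported as number of animals showing toxicity/number tested.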

Mus musculus [9] = test: Neurotoxicity in Kunming mouse assessed as minimum motor impairment at 100 mg/kg, ip after 0.5 hrs by rotarod test; format: toxicity, organism-based; parameters: dose 100 mg/kg, route intraperitoneal; conditions: in vivo; method in brief: as §2
Mus musculus [10] = test: Neurotoxicity in Kunming mouse assessed as minimum motor impairment at 300 mg/kg, ip after 0.5 hrs by rotarod test; format: toxicity, organism-based; parameters: dose 300 mg/kg, route intraperitoneal; conditions: in vivo; method in brief: as §2
Mus musculus [11] = test: Neurotoxicity in Kunming mouse assessed as minimum motor impairment at 30 mg/kg, ip after 4 hrs by rotarod test; format: toxicity, organism-based; parameters: dose 30 mg/kg, route intraperitoneal; conditions: in vivo; method in brief: as §2
Mus musculus [12] = test: Neurotoxicity in Kunming mouse assessed as minimum motor impairment at 100 mg/kg, ip after 4 hrs by rotarod test; format: toxicity, organism-based; parameters: dose 100 mg/kg, route intraperitoneal; conditions: in vivo; method in brief: as §2
Mus musculus [13] = test: Neurotoxicity in Kunming mouse assessed as minimum motor impairment at 300 mg/kg, ip after 4 hrs by rotarod test; format: toxicity, organism-based; parameters: dose 300 mg/kg, route intraperitoneal; conditions: in vivo; method in brief: as §2
Rattus norvegicus [14] = test: Neurotoxicity in Kunming rat assessed as minimum motor impairment at 30 mg/kg, po after 0.25 hrs by rotarod test; format: toxicity, organism-based; parameters: dose 30 mg/kg, route oral; conditions: in vivo
Method in brief: (§3)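 Rotorod neurotoxicity in male Kunming rats (250 ± 5.0 g) given 30 mg/kg po, four rats per compound. Motor impairment was assessed at 0.25, 0.5, 1, 2 and 4 h after oral administration.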

Rattus norvegicus [15] = test: Neurotoxicity in Kunming rat assessed as minimum motor impairment at 30 mg/kg, po after 0.5 hrs by rotarod test; format: functional, organism-based; parameters: dose 30 mg/kg; method in brief: as §3
Rattus norvegicus [16] = test: Neurotoxicity in Kunming rat assessed as minimum motor impairment at 30 mg/kg, po after 1 hr by rotarod test; format: functional, organism-based; parameters: dose 30 mg/kg; method in brief: as §3
Rattus norvegicus [17] = test: Neurotoxicity in Kunming rat assessed as minimum motor impairment at 30 mg/kg, po after 2 hrs by rotarod test; format: functional, organism-based; parameters: dose 30 mg/kg; method in brief: as §3
Rattus norvegicus [18] = test: Neurotoxicity in Kunming rat assessed as minimum motor impairment at 30 mg/kg, po after 4 hrs by rotarod test; format: functional, organism-based; parameters: dose 30 mg/kg; method in brief: as §3
Rattus norvegicus [19] = test: Anticonvulsant activity in Kunming rat assessed as protection against subcutaneous pentylenetetrazole-induced seizures at 30 mg/kg, po after 0.5 hrs; format: functional
Rattus norvegicus [20] = test: Anticonvulsant activity in Kunming rat assessed as protection against subcutaneous pentylenetetrazole-induced seizures at 30 mg/kg, po after 1 hr; format: functional
Mus musculus [21] = test: Anticonvulsant activity in Kunming mouse assessed as protection against maximal electroshock-induced seizures at 100 mg/kg, ip after 4 hrs; format: functional, organism-based; parameters: dose 100 mg/kg
Rattus norvegicus [22] = test: Anticonvulsant activity in Kunming rat assessed as protection against maximal electroshock-induced seizures at 30 mg/kg, po after 0.5 hrs; format: functional
Method in brief: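 Male Kunming rats (250 ± 5.0 g) were dosed orally at 30 mg/kg, four rats per compound. Seizures were induced by a 150-mA corneal current for 0.2 s at 0.25, 0.5, 1, 2 and 4 h after dosing. Readout was the number of rats out of four protected against hindlimb tonic extension.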

Mus musculus [23] = test: Anticonvulsant activity in ip dosed Kunming mouse assessed as protection against subcutaneous pentylenetetrazole-induced seizures; format: functional
Method in brief: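 Quantitative phase-II study in groups of 10 male Kunming mice. A range of ip doses in 0.5% carboxymethyl cellulose-0.9% saline (0.1 ml) was given until at least three points fell within 10–90% seizure protection (MES or scPTZ) or minimal neurotoxicity. Rotorod toxicity was read 30 min after dosing.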

Mus musculus [24] = test: Anticonvulsant activity in ip dosed Kunming mouse assessed as time peak effect; format: functional

COc1cccc(C2CC23NC(=O)N(C)C3=O)c1OC (stereo unspecified)
active: Activity (Mus musculus [1]) | Activity (Mus musculus [2]) | Activity (Mus musculus [4])
Toxic: Activity (Mus musculus [10])
inactive: Activity (Mus musculus [3]) | Activity (Mus musculus [5]) | Activity (Mus musculus [6]) | Activity (Mus musculus [7]) | Activity (Rattus norvegicus [15]) Not toxic | Activity (Rattus norvegicus [16]) Not toxic | Activity (Rattus norvegicus [17]) Not toxic | Activity (Rattus norvegicus [18]) Not toxic | Activity (Rattus norvegicus [20])
Non-toxic: Activity (Mus musculus [8]) | Activity (Mus musculus [9]) | Activity (Mus musculus [11]) | Activity (Mus musculus [12]) | Activity (Mus musculus [13]) | Activity (Rattus norvegicus [14])
25%: Activity (Rattus norvegicus [19])

COc1ccc(C2CC23NC(=O)N(C)C3=O)c(OC)c1OC (stereo unspecified)
inactive: Activity (Mus musculus [1]) | Activity (Mus musculus [3]) | Activity (Mus musculus [21]) | Activity (Mus musculus [5]) | Activity (Mus musculus [6]) | Activity (Rattus norvegicus [15]) Not toxic | Activity (Rattus norvegicus [16]) Not toxic | Activity (Rattus norvegicus [17]) Not toxic | Activity (Rattus norvegicus [18]) Not toxic | Activity (Rattus norvegicus [20])
Non-toxic: Activity (Mus musculus [8]) | Activity (Mus musculus [9]) | Activity (Mus musculus [10]) | Activity (Mus musculus [11]) | Activity (Mus musculus [12]) | Activity (Mus musculus [13]) | Activity (Rattus norvegicus [14])
active: Activity (Mus musculus [4])

O=C1NC(=O)C(c2ccccc2)(c2ccccc2)N1 [PHENYTOIN]
2 h: Time (Mus musculus [24])
> 300 mg/kg: ED50 (Mus musculus [23])
active: Activity (Rattus norvegicus [22])
